In ChEMBL document CHEMBL2057137, “Lead optimization studies on FimH antagonists: discovery of potent and orally bioavailable ortho-substituted biphenyl mannosides” (J Med Chem, 2012):

Columns and labels:
Escherichia coli [1] = assay: Inhibition of Escherichia coli FimH-mediated hemagglutinination of human red blood cells assessed as drug level required for > 90% inhibition of hemagglutinination after 30 mins by hemagglutinination inhibition assay
Escherichia coli [2] = assay: Binding affinity to […] Escherichia coli FimH-lectine domain assessed as melting temperature at 100 uM by differential scanning fluorometric assay
Summary of the method: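 Untagged FimH lectin domain (residues 1–158 of UPEC J96 FimH), 5 µg in a 50 µl reaction of HBS (20mM HEPES pH 7.5, 150mM NaCl). Compound at 100µM final, diluted from DMSO stocks, with SYPRO Orange at 5X final. Controls were FimH alone plus 0.2% DMSO. Melt curve ran from 20–90°C in 0.5 °C steps of 15 s each, with fluorescence read on the HEX channel.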

[3] = Binding affinity to biotinylated Escherichia coli FimH-lectin domain after 30 mins by biolayer interferometry method
Summary of the method: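 FimH lectin domain biotinylated 1:1, loaded at 50μg/ml in HBS (20mM HEPES pH 7.5, 150mM NaCl) onto streptavidin tips, biocytin-blocked. Compound applied as 7 twofold dilutions in HBS for 10 min association, then 30 min dissociation, 30°C with shaking. Referenced to biocytin-blocked pins for drift and nonspecific binding. Kd from global kinetic fitting.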

[4] = Effective permeability of the compound by PAMPA assay; format: ADME; design: unit not given here
Escherichia coli [5] = assay: Antibacterial activity against Escherichia coli K-12 ATCC 25404 assessed as inhibition of biofilm formation after 2 hrs by confocal laser microscopic analysis; format: functional, organism-based; settings: Escherichia coli, K-12 ATCC 25404, 2 h
[6] = Drug level in mouse urine at 50 mg/kg, po measured after 6 hrs; format: ADME, organism-based; design: dose 50 mg/kg, route oral; settings: read-out: Drug uptake
Summary of the method: (§1)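 Oral dosing in mice at 50 mg/kg. Plasma and urine sampled at 30 min and 1, 2, 3, 4, 6 h after dosing. Compound quantified by LC-MS/MS in selected reaction monitoring mode.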

[7] = Plasma concentration in mouse at 50 mg/kg, po measured after 6 hrs; format: ADME, organism-based; design: dose 50 mg/kg, route oral; summary of the method: as §1
Mus musculus = assay: Ratio of drug uptake in mouse urine to plasma at 50 mg/kg, po measured after 6 hrs; settings: in vivo

SMILES | EC>90 (Escherichia coli [1]) | Tm (Escherichia coli [2]) | Kd [3] | other results
COC(=O)c1cc(-c2ccc(O[C@H]3O[C@H](CO)[C@@H](O)[C@H](O)[C@@H]3O)cc2)ccn1 | 0.5 µM | 73.7 °C | – | –
O=C(O)c1cccc(-c2ccc(O[C@H]3O[C@H](CO)[C@@H](O)[C@H](O)[C@@H]3O)cc2)c1 | – | 70.9 °C | 2.21 nM | –
COC(=O)c1cccc(-c2ccc(O[C@H]3O[C@H](CO)[C@@H](O)[C@H](O)[C@@H]3O)c(C(F)(F)F)c2)c1 | 0.03 µM | – | – | log Pe [4]: -3.91; IC50 (Escherichia coli [5]): 170 nM
CNC(=O)c1cc(C(=O)NC)cc(-c2ccc(O[C@H]3O[C@H](CO)[C@@H](O)[C@H](O)[C@@H]3O)c(C(F)(F)F)c2)c1 | 0.008 µM | 76.2 °C | – | log Pe [4]: -6.27; IC50 (Escherichia coli [5]): 43 nM; concentration at 6 h [6]: 890 nM; concentration at 6 h [7]: 40 nM; Ratio (Mus musculus): 10
COC(=O)c1cccc(-c2ccc(O[C@H]3O[C@H](CO)[C@@H](O)[C@H](O)[C@@H]3O)c(OC)c2)c1 | 0.19 µM | – | – | IC50 (Escherichia coli [5]): 890 nM
O=C(NCCO)c1cccc(-c2ccc(O[C@H]3O[C@H](CO)[C@@H](O)[C@H](O)[C@@H]3O)cc2)c1 | 0.5 µM | – | – | –
COC(=O)c1sc(-c2ccc(O[C@H]3O[C@H](CO)[C@@H](O)[C@H](O)[C@@H]3O)cc2)cc1NC(N)=O | 0.02 µM | – | – | –
CN1CCN(C(=O)c2cccc(-c3ccc(O[C@H]4O[C@H](CO)[C@@H](O)[C@H](O)[C@@H]4O)cc3)c2)CC1 | 4 µM | – | – | –
COC(=O)c1cccc(-c2ccc(O[C@H]3O[C@H](CO)[C@@H](O)[C@H](O)[C@@H]3O)cc2C(=O)OC)c1 | 1 µM | – | – | log Pe [4]: -4.08
CNC(=O)c1cccc(-c2ccc(O[C@H]3O[C@H](CO)[C@@H](O)[C@H](O)[C@@H]3O)c(Cl)c2)c1 | 0.12 µM | – | – | IC50 (Escherichia coli [5]): 520 nM; Ratio (Mus musculus): 10
COC(=O)c1ccc(-c2ccc(O[C@H]3O[C@H](CO)[C@@H](O)[C@H](O)[C@@H]3O)cc2)cc1 | – | – | 3.99 nM | –
COC(=O)c1cccc(-c2ccc(O[C@H]3O[C@H](CO)[C@@H](O)[C@H](O)[C@@H]3O)cc2)c1 | – | 73.4 °C | 0.08 nM | log Pe [4]: -5.42; IC50 (Escherichia coli [5]): 940 nM
OC[C@H]1O[C@H](Oc2ccc3ccccc3c2)[C@@H](O)[C@@H](O)[C@@H]1O | – | 70.8 °C | 2.72 nM | –
COc1cccc(-c2ccc(O[C@H]3O[C@H](CO)[C@@H](O)[C@H](O)[C@@H]3O)cc2)c1 | – | 71.8 °C | 1.25 nM | –
COC(=O)c1cc(C(=O)OC)cc(-c2ccc(O[C@H]3O[C@H](CO)[C@@H](O)[C@H](O)[C@@H]3O)cc2)c1 | – | 72.5 °C | – | –
CNC(=O)c1cccc(-c2ccc(O[C@H]3O[C@H](CO)[C@@H](O)[C@H](O)[C@@H]3O)c(C(F)(F)F)c2)c1 | 0.03 µM | 72.3 °C | – | IC50 (Escherichia coli [5]): 130 nM; Ratio (Mus musculus): 10
OC[C@H]1O[C@H](Oc2ccc(-c3cccc4cnccc34)cc2)[C@@H](O)[C@@H](O)[C@@H]1O | 0.25 µM | – | – | –
OC[C@H]1O[C@H](Oc2ccc(-c3ccc4ccncc4c3)cc2)[C@@H](O)[C@@H](O)[C@@H]1O | 0.75 µM | – | – | –
O=C(Nc1cccnc1)c1cccc(-c2ccc(O[C@H]3O[C@H](CO)[C@@H](O)[C@H](O)[C@@H]3O)cc2)c1 | 0.37 µM | 72.5 °C | – | –
CC(=O)Nc1cccc(-c2ccc(O[C@H]3O[C@H](CO)[C@@H](O)[C@H](O)[C@@H]3O)cc2)c1 | – | 72.3 °C | 1.14 nM | –
CNS(=O)(=O)c1cccc(-c2ccc(O[C@H]3O[C@H](CO)[C@@H](O)[C@H](O)[C@@H]3O)cc2)c1 | – | 72 °C | 0.49 nM | –
CS(=O)(=O)Nc1cccc(-c2ccc(O[C@H]3O[C@H](CO)[C@@H](O)[C@H](O)[C@@H]3O)cc2)c1 | – | 70.9 °C | 2 nM | –
NC(=O)c1cccc(-c2ccc(O[C@H]3O[C@H](CO)[C@@H](O)[C@H](O)[C@@H]3O)cc2)c1 | – | 71.7 °C | 1 nM | –
COC(=O)c1cncc(-c2ccc(O[C@H]3O[C@H](CO)[C@@H](O)[C@H](O)[C@@H]3O)cc2)c1 | 0.19 µM | – | – | –
